The source made the active and inactive calls. The calls are words filed in the database; no cut-off is given here.
Tests used:
Mu-type opioid receptor = Mu-type opioid receptor (Mus musculus, UniProt P42866); test: Displacement of [3H]DAMGO from mu opioid receptor in mouse whole brain without cerebellum
Outline: (§1)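 Competition binding on mouse whole-brain membranes, using [³H]DAMGO for mu and [³H]DPDPE for delta. % specific binding was plotted against log concentration, and IC50 was derived from the curve.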

[1] = molecular target: Delta-type opioid receptor (Mus musculus, UniProt P32300); test: Displacement of [3H]DPDPE from delta opioid receptor in mouse whole brain without cerebellum; outline: as §1
[2] = molecular target: Kappa-type opioid receptor (Mus musculus) (UniProt P33534); test: Agonist activity at kappa opioid receptor-mediated G-protein activation in mouse whole brain membrane without cerebellum at 10 uM by [35S]GTPgammaS binding assay; format: functional, cell membranes
Outline: (§2)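 Mouse whole-brain membranes (cerebellum removed) incubated with [³⁵S]GTPγS and GDP plus agonist at 10^-5 M, alone or together with nor-BNI or b-FNA (levels not given). The read-out is % stimulation of [³⁵S]GTPγS binding.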

[3] = molecular target: Kappa-type opioid receptor (Mus musculus) (UniProt P33534); test: Agonist activity at kappa opioid receptor-mediated G-protein activation in mouse whole brain membrane without cerebellum at 10 uM by [35S]GTPgammaS binding assay in presence of nor-BNI; format: functional, cell membranes; outline: as §2
[4] = molecular target: Kappa-type opioid receptor (Mus musculus) (UniProt P33534); test: Agonist activity at kappa opioid receptor-mediated G-protein activation in mouse whole brain membrane without cerebellum at 10 uM by [35S]GTPgammaS binding assay in presence of beta-funaltrexamine; format: functional, cell membranes; outline: as §2
Mus musculus [5] = test: Antinociceptive activity in mouse at 10 mg/kg, sc by hotplate test; format: functional, organism-based; parameters: dose 10 mg/kg
Outline: (§3)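 Mice were given agonist 10 mg/kg sc, and antinociception was read in the hot-plate and tail-flick tests. Pretreatment was saline or nor-BNI (5 or 20 mg/kg sc) 24 h before agonist. Data are mean with SEM, n = 6–8, compared with the saline–agonist group.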

Mus musculus [6] = test: Antinociceptive activity in mouse at 10 mg/kg, sc by tail-flick test; format: functional, organism-based; parameters: dose 10 mg/kg; outline: as §3
Mus musculus [7] = test: Antinociceptive activity in mouse assessed as inhibition of analgesia at 10 mg/kg, sc pretreated with 20 mg/kg, sc nor-BNI for 24 hrs by hotplate test; format: functional, organism-based; outline: as §3
Mus musculus [8] = test: Antinociceptive activity in mouse assessed as inhibition of analgesia at 10 mg/kg, sc pretreated with 20 mg/kg, sc nor-BNI for 24 hrs by tail-flick test; format: functional, organism-based; outline: as §3
Mus musculus [9] = test: Antinociceptive activity in mouse assessed as inhibition of analgesia at 10 mg/kg, sc pretreated with 20 mg/kg, sc beta-funaltrexamine for 24 hrs by hotplate test; format: functional, organism-based
Outline: (§4)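 Mouse hot-plate and tail-flick antinociception after agonist 10 mg/kg sc. Pretreatment was saline, b-FNA 20 mg/kg sc or NTI 3 mg/kg sc, given at 24 h or 30 min before agonist. Data are mean with SEM of 6–8 trials.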

Mus musculus [10] = test: Antinociceptive activity in mouse assessed as inhibition of analgesia at 10 mg/kg, sc pretreated with 20 mg/kg, sc beta-funaltrexamine for 24 hrs by tail-flick test; format: functional, organism-based; outline: as §4
Mus musculus [11] = test: Antinociceptive activity in mouse assessed as inhibition of analgesia at 10 mg/kg, sc pretreated with 3 mg/kg, sc NTI for 24 hrs by hotplate test; format: functional, organism-based; outline: as §4
Mus musculus [12] = test: Antinociceptive activity in mouse assessed as inhibition of analgesia at 10 mg/kg, sc pretreated with 3 mg/kg, sc NTI for 24 hrs by tail-flick test; format: functional, organism-based; outline: as §4
[13] = molecular target: Kappa-type opioid receptor (Cavia porcellus, UniProt P41144); test: Displacement of [3H]U69,593 from kappa opioid receptor in guinea pig cerebellum; format: tissue-based
Chain of Kappa-type opioid receptor (P41144 whole entry): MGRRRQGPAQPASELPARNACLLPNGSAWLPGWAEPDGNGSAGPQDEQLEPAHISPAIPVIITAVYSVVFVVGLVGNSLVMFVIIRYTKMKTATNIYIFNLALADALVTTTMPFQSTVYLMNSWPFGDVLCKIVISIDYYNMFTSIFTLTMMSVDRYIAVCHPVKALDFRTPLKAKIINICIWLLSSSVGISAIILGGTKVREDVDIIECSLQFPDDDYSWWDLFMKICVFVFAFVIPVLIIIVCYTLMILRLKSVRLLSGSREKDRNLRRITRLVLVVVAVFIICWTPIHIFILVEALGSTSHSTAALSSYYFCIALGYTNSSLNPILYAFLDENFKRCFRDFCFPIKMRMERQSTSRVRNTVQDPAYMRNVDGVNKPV

Chain of Kappa-type opioid receptor (Mus musculus) (P33534 whole entry): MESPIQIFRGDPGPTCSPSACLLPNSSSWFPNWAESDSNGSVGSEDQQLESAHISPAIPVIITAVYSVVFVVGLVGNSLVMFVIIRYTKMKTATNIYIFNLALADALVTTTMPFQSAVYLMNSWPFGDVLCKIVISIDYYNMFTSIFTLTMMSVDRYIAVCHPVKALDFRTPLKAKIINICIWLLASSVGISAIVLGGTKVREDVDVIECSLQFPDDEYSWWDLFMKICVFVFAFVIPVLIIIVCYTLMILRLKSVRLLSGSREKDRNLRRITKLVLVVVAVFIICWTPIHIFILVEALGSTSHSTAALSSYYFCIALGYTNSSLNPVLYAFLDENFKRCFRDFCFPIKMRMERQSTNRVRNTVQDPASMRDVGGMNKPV
Chain of Mu-type opioid receptor (P42866 whole entry): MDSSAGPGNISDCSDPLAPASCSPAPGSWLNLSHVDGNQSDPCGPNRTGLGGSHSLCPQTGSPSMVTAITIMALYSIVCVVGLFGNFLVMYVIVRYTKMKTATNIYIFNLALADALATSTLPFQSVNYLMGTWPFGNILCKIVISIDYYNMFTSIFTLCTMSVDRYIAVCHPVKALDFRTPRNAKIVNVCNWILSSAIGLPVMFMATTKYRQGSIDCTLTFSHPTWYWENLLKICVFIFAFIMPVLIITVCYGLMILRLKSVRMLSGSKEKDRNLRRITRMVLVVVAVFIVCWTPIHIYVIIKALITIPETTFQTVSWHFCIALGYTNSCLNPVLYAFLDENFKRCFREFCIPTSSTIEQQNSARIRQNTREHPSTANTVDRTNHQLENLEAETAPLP
Chain of Delta-type opioid receptor (P32300 whole entry): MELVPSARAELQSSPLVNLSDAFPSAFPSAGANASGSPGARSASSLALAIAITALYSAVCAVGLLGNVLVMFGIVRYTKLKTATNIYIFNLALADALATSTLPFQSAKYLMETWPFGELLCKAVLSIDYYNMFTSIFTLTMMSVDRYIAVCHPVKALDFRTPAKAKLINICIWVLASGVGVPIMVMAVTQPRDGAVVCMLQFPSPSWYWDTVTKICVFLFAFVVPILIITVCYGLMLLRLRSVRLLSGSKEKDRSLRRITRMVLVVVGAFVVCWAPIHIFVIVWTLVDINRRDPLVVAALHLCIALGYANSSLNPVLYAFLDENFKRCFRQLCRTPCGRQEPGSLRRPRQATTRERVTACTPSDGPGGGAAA

| Structure (SMILES) | IC50 (Mu-type opioid receptor) [nM] | IC50 [1] [nM] | Activity [2] [%] | Activity [3] [%] | Activity [4] [%] | Activity (Mus musculus [5]) | Activity (Mus musculus [6]) | Activity (Mus musculus [7]) | Activity (Mus musculus [8]) | Activity (Mus musculus [9]) | Activity (Mus musculus [10]) | Activity (Mus musculus [11]) | Activity (Mus musculus [12]) | Ki (Mu-type opioid receptor) [nM] | Ki [1] [nM] | Ki [13] [nM] |
| --- | --- | --- | --- | --- | --- | --- | --- | --- | --- | --- | --- | --- | --- | --- | --- | --- |
| O=C(NC[C@]12CC[C@@]3(O1)[C@@H]1Cc4ccc(O)cc4[C@@]3(CCN1CC1CC1)C2)c1ccccc1 | 0.288 | 2.07 | 29.8 | 10.7 | 19.2 | Active | Active | Active | Active | inactive | inactive | inactive | inactive | – | – | – |
| O=C1N(CCc2ccccc2)CO[C@]12CC[C@@]1(O)[C@@H]3Cc4ccc(O)c5c4[C@@]1(CCN3CC1CC1)[C@H]2O5 | – | – | – | – | – | – | – | – | – | – | – | – | – | 4.54 | 4.82 | 8.66 |

Source: ChEMBL document CHEMBL1152185, “Synthesis of a novel 6,14-epoxymorphinan derivative and its pharmacology” (Bioorg Med Chem Lett, 2008)
